Results published in ChEMBL document CHEMBL1139306, “Design and synthesis of pyrazole derivatives as potent and selective inhibitors of tissue-nonspecific alkaline phosphatase (TNAP)” (Bioorg Med Chem Lett, 2009).
pIC50: −log10 of the molar value.

Molecular target: Glyceraldehyde-3-phosphate dehydrogenase (Homo sapiens, UniProt P04406)
Assay: Inhibition of GAPDH

Sequence of Glyceraldehyde-3-phosphate dehydrogenase (P04406 whole entry): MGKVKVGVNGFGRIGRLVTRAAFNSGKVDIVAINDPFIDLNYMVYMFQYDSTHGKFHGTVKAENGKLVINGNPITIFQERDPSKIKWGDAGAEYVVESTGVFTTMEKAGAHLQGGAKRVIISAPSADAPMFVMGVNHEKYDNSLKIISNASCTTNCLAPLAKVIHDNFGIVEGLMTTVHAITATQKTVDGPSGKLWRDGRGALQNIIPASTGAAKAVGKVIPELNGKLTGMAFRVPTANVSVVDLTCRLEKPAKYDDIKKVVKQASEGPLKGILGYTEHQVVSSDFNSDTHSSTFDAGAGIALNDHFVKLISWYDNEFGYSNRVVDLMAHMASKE

| pIC50 | SMILES |
| --- | --- |
| < 5.00 | O=C(NCCO)c1cc(-c2ccc(Cl)c(Cl)c2Cl)n[nH]1 |

Molecular target: T1, Alkaline phosphatase, tissue-nonspecific isozyme (Homo sapiens, UniProt P05186)
T1 sequence (P05186 whole entry): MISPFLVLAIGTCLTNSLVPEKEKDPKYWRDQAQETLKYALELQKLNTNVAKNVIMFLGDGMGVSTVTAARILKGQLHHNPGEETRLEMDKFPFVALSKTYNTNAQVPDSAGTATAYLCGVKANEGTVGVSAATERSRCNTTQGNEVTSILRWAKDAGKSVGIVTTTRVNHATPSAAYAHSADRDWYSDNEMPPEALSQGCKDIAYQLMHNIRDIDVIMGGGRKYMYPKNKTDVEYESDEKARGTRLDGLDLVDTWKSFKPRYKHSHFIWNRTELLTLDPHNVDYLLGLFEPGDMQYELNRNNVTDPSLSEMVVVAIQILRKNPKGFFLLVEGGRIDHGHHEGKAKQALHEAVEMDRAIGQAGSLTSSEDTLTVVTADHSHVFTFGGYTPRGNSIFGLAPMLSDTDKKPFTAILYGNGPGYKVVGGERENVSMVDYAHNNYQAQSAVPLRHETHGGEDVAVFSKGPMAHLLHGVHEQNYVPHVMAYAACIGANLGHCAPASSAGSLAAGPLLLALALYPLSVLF
Assay: Inhibition of TNSALP
Summary of the method: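 TNAP activity read on an EnVision plate reader in 100 mM diethanolamine-HCl, pH 9.8, with 1 mM MgCl₂, 20 μM ZnCl₂ and 50 μM CDP-star as substrate.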

| SMILES | pIC50 |
| --- | --- |
| CCN1CCN(C(=O)c2cc(-c3ccc(Cl)cc3Cl)n[nH]2)CC1 | 6.31 |
| O=C(NCCO)c1cc(-c2cc(F)c(F)cc2F)n[nH]1 | 6.87 |
| O=C(NCCO)c1cc(-c2cc(F)c(Cl)cc2Cl)n[nH]1 | 7.00 |
| CCN(CC)C(=O)c1cc(-c2ccc(Cl)cc2Cl)n[nH]1 | 6.55 |
| CN1CCN(C(=O)c2cc(-c3ccc(Cl)cc3Cl)n[nH]2)CC1 | 6.08 |
| O=C(c1cc(-c2ccc(Cl)cc2Cl)n[nH]1)N1CCCCCC1 | 5.84 |
| CN(C)C(=O)c1cc(-c2ccc(Cl)cc2Cl)n[nH]1 | 6.92 |
| CN(C)C(=O)c1cc(-c2cc(F)c(Cl)cc2Cl)n[nH]1 | 6.49 |
| O=C(c1cc(-c2cc(F)c(Cl)cc2Cl)n[nH]1)N(CCO)CCO | 6.90 |
| O=C(c1cc(-c2ccc(Cl)cc2Cl)n[nH]1)N1CCOCC1 | 6.24 |
| CC(C)CCNC(=O)c1cc(-c2ccc(Cl)cc2Cl)n[nH]1 | 6.34 |
| CC(C)(C)NC(=O)c1cc(-c2ccc(Cl)cc2Cl)n[nH]1 | 6.40 |
| CC(C)NC(=O)c1cc(-c2cc(F)c(Cl)cc2Cl)n[nH]1 | 5.31 |
| O=C(c1cc(-c2ccc(Cl)cc2Cl)n[nH]1)N1CCN(CCO)CC1 | 6.43 |
| CC(C)CNC(=O)c1cc(-c2ccc(Cl)cc2Cl)n[nH]1 | 7.09 |

The next lines start with the values.

| pIC50 | SMILES |
| --- | --- |
| 7.29 | CC(C)NC(=O)c1cc(-c2ccc(Cl)cc2Cl)n[nH]1 |
| 7.36 | NNC(=O)c1cc(-c2ccc(Cl)cc2Cl)n[nH]1 |
| 7.46 | O=C(NCCO)c1cc(-c2ccc(F)cc2F)n[nH]1 |
| 7.25 | O=C(NCCCO)c1cc(-c2cc(F)c(Cl)cc2Cl)n[nH]1 |
| 7.33 | O=C(c1cc(-c2ccc(Cl)cc2Cl)n[nH]1)N(CCO)CCO |
| 7.46 | O=C(NCCCCO)c1cc(-c2ccc(Cl)cc2Cl)n[nH]1 |
| 7.36 | O=C(NCCO)c1cc(-c2ccc(Cl)cc2Cl)n[nH]1 |
| 7.51 | O=C(NCCCO)c1cc(-c2ccc(Cl)cc2Cl)n[nH]1 |
| 7.34 | COCCNC(=O)c1cc(-c2ccc(Cl)cc2Cl)n[nH]1 |

Tested on: not listed separately
Assay: Selectivity of TNSALP over GAPDH

| fold change (FC) | SMILES |
| --- | --- |
| 2000 | O=C(NCCO)c1cc(-c2ccc(Cl)c(Cl)c2Cl)n[nH]1 |

Molecular target: Alkaline phosphatase, placental type (Homo sapiens, UniProt P05187)
Assay: Inhibition of PLAP

Sequence of Alkaline phosphatase, placental type (P05187 whole entry): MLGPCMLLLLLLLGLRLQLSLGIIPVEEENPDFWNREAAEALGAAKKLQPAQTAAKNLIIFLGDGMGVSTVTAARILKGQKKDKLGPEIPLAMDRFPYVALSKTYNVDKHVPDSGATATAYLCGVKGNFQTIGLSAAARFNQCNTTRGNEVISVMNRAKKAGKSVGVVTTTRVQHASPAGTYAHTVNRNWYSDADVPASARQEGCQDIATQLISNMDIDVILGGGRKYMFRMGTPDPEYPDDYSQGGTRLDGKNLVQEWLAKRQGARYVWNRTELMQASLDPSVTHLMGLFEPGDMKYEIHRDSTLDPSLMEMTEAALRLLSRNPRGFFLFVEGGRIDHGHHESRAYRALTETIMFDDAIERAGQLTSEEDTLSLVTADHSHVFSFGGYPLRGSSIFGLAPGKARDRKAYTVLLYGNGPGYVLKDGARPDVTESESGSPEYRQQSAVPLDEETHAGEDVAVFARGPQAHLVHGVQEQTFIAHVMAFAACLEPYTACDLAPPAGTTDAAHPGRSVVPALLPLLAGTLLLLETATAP

| pIC50 | SMILES |
| --- | --- |
| < 5.00 | O=C(NCCO)c1cc(-c2ccc(Cl)c(Cl)c2Cl)n[nH]1 |

Tested on: not listed separately
Assay: Selectivity of TNSALP over PLAP

| fold change (FC) | SMILES |
| --- | --- |
| 2000 | O=C(NCCO)c1cc(-c2ccc(Cl)c(Cl)c2Cl)n[nH]1 |
